How the values were obtained:
[1] = test system: intracellular L. donovani; assay: L. donovani-infected macrophage assay; format: cell-based, Leishmania donovani; conditions: for IC50: read-out: IC50 against L. donovani; for inhibition at 50 µM: read-out: Inhibition of parasitemia at 50 μM, 50 μM
[2] = target: recombinant L. donovani CYP51 (Leishmania donovani, UniProt A0A3S7WRS7); assay: Fluorescence-based L. donovani CYP51 inhibition assay; format: biochemical
J774 macrophages = assay: J774 macrophage toxicity assay; format: cell-based, mouse; conditions: for IC50: Mus musculus, J774, read-out: IC50 against J774 macrophages
HepG2 cells = assay: HepG2 toxicity assay; format: cell-based; conditions: for IC50: Homo sapiens, HepG2, 72 h, read-out: IC50 against HepG2
[3] = Microsomal stability, human liver microsomes; format: in vitro ADME; conditions: for remaining at 1 h, 3 μM: human, liver microsomes
L. donovani CYP51 = L. donovani CYP51 ligand binding spectra; design: species or system Leishmania donovani; conditions: titration of CYP51; absorbance maximum 431 nm, minimum 412–413 nm
Method in brief: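 Purified N-terminally truncated L. donovani CYP51 (CYP51-32c, His-tagged; purity by SDS-PAGE/anti-His Western blot, CO-difference spectra) at 0.5 µM, titrated in 30 mM potassium phosphate pH 7.4 with 0.1 mM EDTA and 20% glycerol. […], and sample-minus-reference difference spectra were recorded.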

recombinant human CYP3A4 = recombinant human CYP3A4 (Homo sapiens, UniProt P08684); assay: Inhibition of recombinant human CYP3A4; format: in vitro ADME
recombinant human CYP3A4, sequence (P08684 whole entry): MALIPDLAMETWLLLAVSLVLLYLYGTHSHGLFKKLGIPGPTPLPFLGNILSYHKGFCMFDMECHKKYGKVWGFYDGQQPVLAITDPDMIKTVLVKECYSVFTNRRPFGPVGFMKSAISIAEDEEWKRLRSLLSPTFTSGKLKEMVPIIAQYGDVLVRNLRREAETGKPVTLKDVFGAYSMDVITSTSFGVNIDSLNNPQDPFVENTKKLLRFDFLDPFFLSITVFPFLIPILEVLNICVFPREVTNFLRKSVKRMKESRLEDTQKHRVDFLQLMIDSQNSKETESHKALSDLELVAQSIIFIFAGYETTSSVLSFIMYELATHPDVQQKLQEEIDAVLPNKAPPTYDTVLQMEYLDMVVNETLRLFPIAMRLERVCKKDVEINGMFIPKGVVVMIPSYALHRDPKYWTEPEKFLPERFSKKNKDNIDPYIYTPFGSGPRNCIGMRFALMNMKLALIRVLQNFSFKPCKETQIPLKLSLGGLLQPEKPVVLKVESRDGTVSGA

[4] = Microsomal stability, mouse liver microsomes; format: in vitro ADME; conditions: for remaining at 1 h, 3 μM: mouse, liver microsomes
[5] = test system: L. donovani-infected female BALB/c mice; assay: Murine visceral leishmaniasis model; format: in vivo; conditions: 10 mg/kg/day × 5 p.o.
Method in brief: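 Female BALB/c mice infected with L. donovani; groups of four. Dosing by oral gavage for 5 consecutive days, starting one week post-infection. Test compound was given at 75 or 37.5 mg/kg/day in 50% PEG400/50% water. Reference drug miltefosine was given at 10 mg/kg/day in water. The vehicle control group received PEG-400. Liver parasitemia was determined three days after the final dose, reported as percent reduction (mean ± S.E.M.).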

[6] = Leishmania donovani, Macrophage
[7] = substrate 3 μM, LC-MS detection
[8] = Leishmania donovani, Macrophage, intracellular L. donovani, mean ± S.E.M., n=3

C[C@@H]1[C@H](O)[C@@H](C)/C=C/C=C/C=C/C=C/C=C/C=C/C=C/[C@H](O[C@@H]2O[C@H](C)[C@@H](O)[C@H](N)[C@@H]2O)C[C@@H]2O[C@](O)(C[C@@H](O)C[C@@H](O)[C@H](O)CC[C@@H](O)C[C@@H](O)CC(=O)O[C@H]1C)C[C@H](O)[C@H]2C(=O)O [Amphotericin B, reference compound]
IC50 [1, 6]: 45 ± 3 nM

CC(C)Oc1cc(NC(=N)c2ccccn2)ccc1-c1ccc(-c2ccc(NC(=N)c3ccccn3)cc2OC(C)C)o1 [Compound 1, reference compound]
Inhibition of L. donovani CYP51 (in words) ([2]; at concentrations 5–10 times greater than their IC50 against intracellular L. donovani, M.Z. Wang, unpublished observations): weak inhibitors

N=C(Nc1ccc(OCCn2ccnc2)cc1)c1ccccn1 [Compound 9a, N-(4-(2-(1H-imidazol-1-yl)ethoxy)phenyl) picolinimidamide]
IC50 [1, 6]: > 50000 nM | IC50 [2]: 21000 ± 1000 nM | IC50 (J774 macrophages): > 50 µM | IC50 (HepG2 cells): > 50 µM

N=C(Nc1ccc(OCCn2cncn2)cc1)c1ccccn1 [Compound 9b, N-(4-(2-(1H-1,2,4-triazol-1-yl)ethoxy)phenyl) picolinimidamide]
IC50 [1, 6]: > 100000 nM | IC50 [2]: 35000 ± 2000 nM | IC50 (J774 macrophages): > 50 µM | IC50 (HepG2 cells): > 100 µM

N=C(Nc1ccc(OCCCn2ccnc2)cc1)c1ccccn1 [Compound 9c, N-(4-(3-(1H-imidazol-1-yl)propoxy)phenyl) picolinimidamide]
IC50 [1, 6]: > 25000 nM | IC50 [2]: 22000 nM | IC50 (J774 macrophages): > 50 µM | IC50 (HepG2 cells): > 50 µM

N=C(Nc1ccc(OCCCCn2ccnc2)cc1)c1ccccn1 [Compound 9d, N-(4-(4-(1H-imidazol-1-yl)butoxy)phenyl) picolinimidamide]
IC50 [1, 6]: 18000 ± 3000 nM | IC50 [2]: 6400 ± 100 nM | IC50 (J774 macrophages): > 50 µM | IC50 (HepG2 cells): > 20 µM

N=C(Nc1ccc(OCCCCn2cncn2)cc1)c1ccccn1 [Compound 9e, N-(4-(4-(1H-1,2,4-triazol-1-yl)butoxy)phenyl) picolinimidamide]
IC50 [1, 6]: > 100000 nM | IC50 [2]: 89000 ± 4000 nM | IC50 (J774 macrophages): > 50 µM | IC50 (HepG2 cells): > 100 µM

N=C(Nc1ccc(OCCCCCn2ccnc2)cc1)c1ccccn1 [Compound 9f, N-(4-((5-(1H-imidazol-1-yl)pentyl)oxy)phenyl) picolinimidamide]
IC50 [1, 6]: 13000 ± 5000 nM | IC50 [2]: 4800 ± 100 nM | IC50 (J774 macrophages): > 50 µM | IC50 (HepG2 cells): 42 ± 4 µM

N=C(Nc1ccc(OCCCCCCn2ccnc2)cc1)c1ccccn1 [Compound 9g, N-(4-((6-(1H-imidazol-1-yl)hexyl)oxy)phenyl) picolinimidamide]
IC50 [1, 6]: 8800 ± 600 nM | IC50 [2]: 1300 ± 100 nM | IC50 (J774 macrophages): > 40 µM | IC50 (HepG2 cells): 20 ± 3 µM

N=C(Nc1ccc(OCCCCCCCCn2ccnc2)cc1)c1ccccn1 [Compound 9h, N-(4-((8-(1H-imidazol-1-yl)octyl)oxy)phenyl) picolinimidamide]
IC50 [1, 6]: 1000 nM | IC50 [2]: 360 ± 30 nM | remaining at 1 h, 3 μM [3]: 100% | Degradation by human liver microsomes (in words) ([3]; over a period of one hour, substrate 3 μM): not degraded | IC50 (J774 macrophages): 11 ± 1 µM | CYP51 binding spectrum type (L. donovani CYP51): typical Type II binding spectra | IC50 (HepG2 cells): 12 ± 3 µM | IC50 (recombinant human CYP3A4): 47 ± 3 nM

N=C(Nc1ccc(OCCCCCCCCn2ccnc2)c(Cl)c1)c1ccccn1 [Compound 9i, N-(4-((8-(1H-imidazol-1-yl)octyl)oxy)-3-chlorophenyl) picolinimidamide]
IC50 [1, 6]: 1300 ± 200 nM | IC50 [2]: 180 ± 10 nM | Fold more potent as inhibitor of L. donovani CYP51 compared to 9h ([2]; compared to 9h): about 2 fold | IC50 (J774 macrophages): 6.8 ± 0.7 µM | IC50 (HepG2 cells): 7.7 ± 1.5 µM

N=C(Nc1ccc(OCCCCCCCCn2ccnc2)cc1Cl)c1ccccn1 [Compound 9j, N-(4-((8-(1H-imidazol-1-yl)octyl)oxy)-2-chlorophenyl) picolinimidamide]
IC50 [1, 6]: 2100 ± 200 nM | IC50 [2]: 150 ± 10 nM | Fold more potent as inhibitor of L. donovani CYP51 compared to 9h ([2]; compared to 9h): about 2 fold | IC50 (J774 macrophages): 8.6 ± 1.2 µM | IC50 (HepG2 cells): 8.6 ± 1.2 µM

N=C(Nc1ccc(OCCCCCCCCn2cncn2)cc1)c1ccccn1 [Compound 9k, N-(4-((8-(1H-1,2,4-triazol-1-yl)octyl)oxy)phenyl) picolinimidamide]
inhibition at 12.5 µM ([1]; Leishmania donovani, Macrophage, read-out: Inhibition of parasitemia at 12.5 μM, 12.5 μM, intracellular L. donovani, mean ± S.E.M., n=3): ~50% | Decrease in potency against intracellular L. donovani compared with 9h ([1]; compared with 9h): > 10 fold | IC50 [2]: 1900 ± 100 nM | IC50 (J774 macrophages): 36 ± 1 µM | IC50 (HepG2 cells): 32 ± 5 µM

N=C(Nc1ccc(OCCCCCCCCCCn2ccnc2)cc1)c1ccccn1 [Compound 9l, N-(4-((10-(1H-imidazol-1-yl)decyl)oxy)phenyl) picolinimidamide]
Mouse liver microsome t1/2 [4, 7]: 68 min | IC50 [1, 6]: 1400 ± 200 nM | IC50 [2]: 220 ± 10 nM | Human liver microsome t1/2 [3, 7]: 57 min | IC50 (J774 macrophages): 4.9 ± 0.9 µM | IC50 (HepG2 cells): 6.9 ± 1 µM

N=C(Nc1ccc(OCCCCCCCCn2cccc2)cc1)c1ccccn1 [Compound 9m, N-(4-((8-(1H-pyrrol-1-yl)octyl)oxy)phenyl) picolinimidamide]
IC50 [1, 6]: 1700 ± 300 nM | IC50 [2]: 14000 ± 1000 nM | Fold less active as a CYP51 inhibitor than 9h ([2]; compared to 9h): 39 fold | IC50 (J774 macrophages): 11 ± 1 µM | IC50 (HepG2 cells): 13 ± 2 µM

N=C(Nc1ccc(OCCCCCCCCn2ccnc2)cc1)c1ccccc1 [Compound 9n, N-(4-((8-(1H-imidazol-1-yl)octyl)oxy)phenyl)benzimidamide]
IC50 [1, 6]: 1200 ± 100 nM | IC50 [2]: 340 ± 10 nM | IC50 (J774 macrophages): 0.48 ± 0.02 µM | Increase in potency against J774 cells compared to 9h (J774 macrophages; compared to 9h): 22 fold | IC50 (HepG2 cells): 4.9 ± 1 µM | Increase in HepG2 activity compared to 9h (HepG2 cells; compared to 9h): 2.4 fold

COc1cc(NC(=N)c2ccccn2)ccc1OCCCCCCCCn1ccnc1 [Compound 17a, N-(4-((8-(1H-imidazol-1-yl)octyl)oxy)3-methoxyphenyl) picolinimidamide]
remaining at 1 h, 3 μM [4]: 100% | IC50 [1, 6]: 2200 ± 300 nM | IC50 [2]: 570 ± 10 nM | remaining at 1 h, 3 μM [3]: 100% | IC50 (J774 macrophages): 16 ± 1 µM | IC50 (HepG2 cells): 23 ± 2 µM

CCOc1cc(NC(=N)c2ccccn2)ccc1OCCCCCCCCn1ccnc1 [Compound 17b, N-(4-((8-(1H-imidazol-1-yl)octyl)oxy)3-ethoxyphenyl) picolinimidamide]
IC50 [1, 6]: 1900 ± 300 nM | IC50 [2]: 530 ± 20 nM | IC50 (J774 macrophages): 9 ± 1.3 µM | IC50 (HepG2 cells): 13 µM

CC(C)Oc1cc(NC(=N)c2ccccn2)ccc1OCCCCCCCCn1ccnc1 [Compound 17c, N-(4-((8-(1H-imidazol-1-yl)octyl)oxy)3-isopropoxyphenyl) picolinimidamide]
remaining at 1 h, 3 μM [4]: 100% | IC50 [1, 6]: 970 ± 70 nM | IC50 [2]: 290 ± 10 nM | remaining at 1 h, 3 μM [3]: > 80% | IC50 (J774 macrophages): 7.8 ± 0.3 µM | IC50 (HepG2 cells): 18 ± 1 µM

COc1cc(OCCCCCCCCn2ccnc2)ccc1NC(=N)c1ccccn1 [Compound 24a, N-(4-((8-(1H-imidazol-1-yl)octyl)oxy)-2-methoxyphenyl) picolinimidamide]
remaining at 1 h, 3 μM [4]: > 80% | IC50 [1, 6]: 1500 ± 400 nM | IC50 [2]: 360 ± 10 nM | remaining at 1 h, 3 μM [3]: > 80% | IC50 (J774 macrophages): 9.3 ± 0.5 µM | IC50 (HepG2 cells): 16 ± 2 µM

CCOc1cc(OCCCCCCCCn2ccnc2)ccc1NC(=N)c1ccccn1 [Compound 24b, N-(4-((8-(1H-imidazol-1-yl)octyl)oxy)-2-ethoxyphenyl) picolinimidamide]
remaining at 1 h, 3 μM [4]: 100% | IC50 [1, 6]: 730 ± 150 nM | IC50 [2]: 340 ± 10 nM | remaining at 1 h, 3 μM [3]: > 80% | IC50 (J774 macrophages): 6.8 ± 0.1 µM | IC50 (HepG2 cells): 12 ± 2 µM

N=C(NCCCCCCCCn1ccnc1)c1ccccn1 [Compound 28, N-(8-(1H-imidazol-1-yl)octyl)picolinimidamide]
IC50 [1, 6]: > 100000 nM | IC50 (HepG2 cells): > 100 µM

COc1cccc2c1C(=O)c1c(O)c3c(c(O)c1C2=O)C[C@@](O)(C(=O)CO)C[C@@H]3O[C@H]1C[C@H](N)[C@H](O)[C@H](C)O1 [Doxorubicin, reference compound]
IC50 (HepG2 cells): 0.2 ± 0.02 µM

OC(Cn1cncn1)(Cn1cncn1)c1ccc(F)cc1F [Fluconazole, fluconazole, reference compound]
inhibition at 50 µM [1, 8]: 16 ± 3% | IC50 [2]: 960 ± 30 nM

CC(=O)N1CCN(c2ccc(OCC3COC(Cn4ccnc4)(c4ccc(Cl)cc4Cl)O3)cc2)CC1 (centres unmarked) [Ketoconazole, ketoconazole, reference compound]
inhibition at 50 µM [1, 8]: 50 ± 7% | IC50 [2]: 48 ± 4 nM

CCCCCCCCCCCCCCCCOP(=O)([O-])OCC[N+](C)(C)C [Miltefosine, miltefosine, reference compound]
Reduction of liver infection [5]: 95 ± 2%

COc1cc([C@@H]2c3cc4c(cc3[C@H](O)[C@H]3COC(=O)[C@H]23)OCO4)cc(OC)c1OC [Podophyllotoxin, reference compound]
IC50 (J774 macrophages): 0.025 ± 0.001 µM

CC[C@@H]([C@H](C)O)n1ncn(-c2ccc(N3CCN(c4ccc(OC[C@@H]5CO[C@@](Cn6cncn6)(c6ccc(F)cc6F)C5)cc4)CC3)cc2)c1=O [Posaconazole, posaconazole, reference compound]
inhibition at 7.5 µM ([1]; Leishmania donovani, Macrophage, read-out: Inhibition of parasitemia at 7.5 μM, 7.5 μM, intracellular L. donovani, mean ± S.E.M., n=3): 47 ± 2% | IC50 [2]: 59 ± 1 nM

CCN(CC)CCCC(C)Nc1c2ccc(Cl)cc2nc2ccc(OC)cc12 (centres unmarked) [Quinacrine, reference compound]
IC50 (HepG2 cells): 5.5 ± 0.7 µM

From paper PMC8553517 (ACS infectious diseases, 2021)
